pKi: −log10 of the molar value. Activity calls are given as the source filed them.
Columns and labels:
[1] = tested on: Mus musculus; test: Neurotoxicity in CF1 albino mouse at 30 mg/kg, ip after 4 hrs by rotarod test; assay type: toxicity, organism-based; settings: in vivo
Summary of the method: (§1)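 Rotarod neurotoxicity in male albino CF-1 mice dosed ip with compound suspended in 0.5% methylcellulose. Animal placed on a 1 inch diameter knurled plastic rod rotating at 6 rpm. Neurotoxicity scored when the animal falls off three times within 1 min. Readout is number of animals toxic/number tested at the stated time after dosing. TD50 with 95% confidence interval from the quantitative study.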

[2] = tested on: Mus musculus; test: Anticonvulsant activity in CF1 albino mouse assessed as protection against maximal electroshock-induced seizure at 30 mg/kg, ip after 4 hrs; assay type: functional, organism-based
Summary of the method: (§2)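 Male CF-1 mice dosed ip as suspension in 0.5% methylcellulose. Corneal electrodes deliver 60 Hz alternating current, 50 mA for […], after a drop of 0.5% tetracaine HCl in 0.9% NaCl per eye. Protection means abolition of hindlimb tonic extension; scored as protected/tested, or ED50 with 95% confidence interval.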

[3] = tested on: Mus musculus; test: Anticonvulsant activity in CF1 albino mouse assessed as protection against maximal electroshock-induced seizure at 30 mg/kg, ip after 0.5 hrs; assay type: functional, organism-based; summary of the method: as §2
[4] = tested on: Mus musculus; test: Anticonvulsant activity in CF1 albino mouse assessed as protection against subcutaneous pentetrazole-induced seizure at 30 mg/kg, ip after 4 hrs; assay type: functional, organism-based
Summary of the method: (§3)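 Male CF-1 mice, ip in 0.5% methylcellulose; pentetrazole at CD97 (85 mg/kg) injected subcutaneously in a loose fold of neck skin. Observed 30 min; absence of even a threshold seizure (single clonic spasm lasting at least 5 s) counted as protection. Scored protected/tested, or ED50.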

[5] = tested on: Mus musculus; test: Anticonvulsant activity in CF1 albino mouse assessed as protection against subcutaneous pentetrazole-induced seizure at 30 mg/kg, ip after 0.5 hrs; assay type: functional, organism-based; summary of the method: as §3
[6] = tested on: Mus musculus; test: Neurotoxicity in CF1 albino mouse at 30 mg/kg, ip after 0.5 hrs by rotarod test; assay type: toxicity, organism-based; settings: in vivo; summary of the method: as §1
[7] = tested on: Mus musculus; test: Neurotoxicity in CF1 albino mouse at 300 mg/kg, ip after 4 hrs by rotarod test; assay type: toxicity, organism-based; settings: in vivo; summary of the method: as §1
[8] = tested on: Mus musculus; test: Anticonvulsant activity in CF1 albino mouse assessed as protection against maximal electroshock-induced seizure at 100 mg/kg, ip after 0.5 hrs; assay type: functional, organism-based; summary of the method: as §2
[9] = tested on: Mus musculus; test: Anticonvulsant activity in CF1 albino mouse assessed as protection against subcutaneous pentetrazole-induced seizure at 100 mg/kg, ip after 0.5 hrs; assay type: functional, organism-based; summary of the method: as §3
[10] = tested on: Mus musculus; test: Neurotoxicity in CF1 albino mouse at 100 mg/kg, ip after 4 hrs by rotarod test; assay type: toxicity, organism-based; settings: in vivo; summary of the method: as §1
[11] = tested on: Mus musculus; test: Neurotoxicity in CF1 albino mouse assessed as death at 300 mg/kg, ip after 0.5 hrs by rotarod test; assay type: toxicity, organism-based; settings: in vivo
Summary of the method: (§4)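 Male albino CF-1 mice dosed ip with compound suspended in 0.5% methylcellulose, then placed on a 1-inch knurled plastic rod turning at 6 rpm. A fall three times within 1 min counted as neurotoxicity. Observations were made at 0.5 h and 4 h after dosing. Result given as animals showing toxicity per animals tested, with the kind of toxicity recorded.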

[12] = tested on: Mus musculus; test: Neurotoxicity in CF1 albino mouse assessed as unable to grasp rotarod and death at 100 mg/kg, ip after 0.5 hrs by rotarod test; assay type: toxicity, organism-based; settings: in vivo; summary of the method: as §4
[13] = tested on: Mus musculus; test: Anticonvulsant activity in CF1 albino mouse assessed as protection against maximal electroshock-induced seizure at 100 mg/kg, ip after 4 hrs; assay type: functional, organism-based; summary of the method: as §2
[14] = tested on: Mus musculus; test: Anticonvulsant activity in CF1 albino mouse assessed as protection against subcutaneous pentetrazole-induced seizure at 100 mg/kg, ip after 4 hrs; assay type: functional, organism-based; summary of the method: as §3
[15] = target: Histamine H3 receptor (Homo sapiens, UniProt Q9Y5N1); test: Displacement of [3H]-Nalpha-methylhistamine from human recombinant histamine H3 receptor expressed in HEK293 cells after 90 mins; assay type: cell-based
[16] = tested on: Mus musculus; test: Anticonvulsant activity in CF1 albino mouse assessed as protection against maximal electroshock-induced seizure at 3 mg/kg, ip after 0.5 hrs; assay type: functional, organism-based; summary of the method: as §2
[17] = tested on: Mus musculus; test: Neurotoxicity in CF1 albino mouse at 3 mg/kg, ip after 0.5 hrs by rotarod test; assay type: toxicity, organism-based; settings: in vivo; summary of the method: as §1
[18] = tested on: Rattus norvegicus; test: Anticonvulsant activity in Sprague-Dawley rat assessed as protection against maximal electroshock-induced seizure at 30 mg/kg, po; assay type: functional
[19] = tested on: Mus musculus; test: Neurotoxicity in CF1 albino mouse at 10 mg/kg, ip after 0.5 hrs by rotarod test; assay type: toxicity, organism-based; settings: in vivo
Summary of the method: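 Rotarod neurotoxicity in male CF-1 mice dosed ip as 0.5% methylcellulose suspension: mouse placed on 1 inch knurled rod rotating at 6 rpm; toxicity when the animal falls off three times within 1 min, with other signs noted. Scored as toxic/tested at 0.5 h and 4 h.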

[20] = tested on: Mus musculus; test: Anticonvulsant activity in CF1 albino mouse assessed as protection against maximal electroshock-induced seizure at 10 mg/kg, ip after 0.5 hrs; assay type: functional, organism-based; summary of the method: as §2
[21] = tested on: Mus musculus; test: Anticonvulsant activity in CF1 albino mouse assessed as protection against 6 Hz-psychomotor-induced seizure at 50 mg/kg, ip after 4 hrs; assay type: functional, organism-based
Summary of the method: (§5)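 Male CF-1 mice, ip suspension in 0.5% methylcellulose. Corneal stimulation 0.2 ms monopolar rectangular pulses at 6 Hz, 32 mA for 3 s via constant-current device; mice without minimal clonic phase seizure counted protected. Groups of four; read at 0.25, 0.5, 1, 2, 4 h; result as protected/tested.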

[22] = tested on: Mus musculus; test: Anticonvulsant activity in CF1 albino mouse assessed as protection against 6 Hz-psychomotor-induced seizure at 50 mg/kg, ip after 2 hrs; assay type: functional, organism-based; summary of the method: as §5
[23] = tested on: Mus musculus; test: Anticonvulsant activity in CF1 albino mouse assessed as protection against 6 Hz-psychomotor-induced seizure at 50 mg/kg, ip after 0.5 hrs; assay type: functional, organism-based; summary of the method: as §5
[24] = tested on: Mus musculus; test: Neurotoxicity in CF1 albino mouse at 30 mg/kg, ip after 0.25 to 4 hrs by rotarod test; assay type: toxicity, organism-based; settings: in vivo; summary of the method: as §1
[25] = tested on: Mus musculus; test: Anticonvulsant activity in CF1 albino mouse assessed as protection against 6 Hz-psychomotor-induced seizure at 50 mg/kg, ip after 1 hr; assay type: functional, organism-based; summary of the method: as §5
[26] = tested on: Mus musculus; test: Anticonvulsant activity in CF1 albino mouse assessed as protection against 6 Hz-psychomotor-induced seizure at 30 mg/kg, ip after 0.25 to 4 hrs; assay type: functional, organism-based; summary of the method: as §5
[27] = tested on: Mus musculus; test: Anticonvulsant activity in CF1 albino mouse assessed as protection against 6 Hz-psychomotor-induced seizure at 50 mg/kg, ip after 0.25 hrs; assay type: functional, organism-based; summary of the method: as §5
[28] = tested on: Mus musculus; test: Neurotoxicity in CF1 albino mouse at 50 mg/kg, ip after 0.25 hrs by rotarod test; assay type: toxicity, organism-based; settings: in vivo; summary of the method: as §1
[29] = tested on: Mus musculus; test: Neurotoxicity in CF1 albino mouse at 50 mg/kg, ip after 4 hrs by rotarod test; assay type: toxicity, organism-based; settings: in vivo; summary of the method: as §1
[30] = tested on: Mus musculus; test: Neurotoxicity in CF1 albino mouse at 50 mg/kg, ip after 2 hrs by rotarod test; assay type: toxicity, organism-based; settings: in vivo; summary of the method: as §1

Histamine H3 receptor, sequence (Q9Y5N1 whole entry): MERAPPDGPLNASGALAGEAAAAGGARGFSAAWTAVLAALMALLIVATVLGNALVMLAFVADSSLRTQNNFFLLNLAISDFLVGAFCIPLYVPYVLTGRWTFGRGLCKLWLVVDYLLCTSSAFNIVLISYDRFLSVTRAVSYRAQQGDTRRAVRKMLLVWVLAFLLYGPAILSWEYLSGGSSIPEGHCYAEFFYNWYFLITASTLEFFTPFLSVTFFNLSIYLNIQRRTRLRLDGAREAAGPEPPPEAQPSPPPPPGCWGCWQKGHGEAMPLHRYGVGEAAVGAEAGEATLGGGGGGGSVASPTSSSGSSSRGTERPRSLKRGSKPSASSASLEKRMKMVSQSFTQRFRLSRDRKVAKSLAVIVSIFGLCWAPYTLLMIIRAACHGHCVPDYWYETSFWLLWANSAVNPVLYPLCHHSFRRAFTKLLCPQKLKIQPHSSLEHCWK

Row | SMILES | Activity [1] | Activity [2] | Activity [3] | Activity [4] | Activity [5] | Activity [6] | Activity [7] | Activity [8] | Activity [9] | Activity [10] | Activity [11] | Activity [12] | Activity [13] | Activity [14] | pKi [15] | Activity [16] | Activity [17] | Activity [18] | Activity [19] | Activity [20] | further results
1 | CC1CCCN(CCCCCCCOc2cccc(Cl)c2)C1.O=C(O)C(=O)O (configuration not stated) | Non-toxic | inactive | inactive | inactive | inactive | Non-toxic | Non-toxic | Active | inactive | Non-toxic | Toxic | Toxic | Active | inactive | 6.33 |  |  |  |  |  | 
2 | Clc1ccc(OCCCCCN2CCCCC2)cc1.O=C(O)C(=O)O | Non-toxic | inactive | Active | inactive | inactive | Non-toxic | Non-toxic | Active | inactive | Non-toxic | Toxic | Toxic |  | inactive | 6.37 | inactive | Non-toxic | inactive | Non-toxic | inactive | 
3 | Clc1cccc(OCCCCCCN2CCCCCC2)c1.O=C(O)C(=O)O | Non-toxic | inactive | Active | inactive | inactive |  | Non-toxic | Active | inactive | Non-toxic | Toxic | Toxic |  |  | 6.53 | inactive | Non-toxic |  | Non-toxic | inactive | Activity [21]: inactive; Activity [22]: inactive; Activity [23]: inactive; Activity [24]: Non-toxic; Activity [25]: inactive; Activity [26]: inactive; Activity [27]: inactive
4 | Clc1cccc(OCCCCCCCN2CCCCCC2)c1.O=C(O)C(=O)O | Non-toxic | inactive | inactive | inactive | inactive | Non-toxic | Non-toxic | Active |  | Non-toxic |  |  | inactive | inactive | < 3.82 |  |  |  |  |  | 
5 | Clc1ccc(OCCCCCCCN2CCCCCC2)cc1.O=C(O)C(=O)O | Non-toxic | inactive | Active | inactive | inactive | Non-toxic | Non-toxic | Active |  | Non-toxic |  | Toxic | Active |  | 6.69 | inactive | Non-toxic | 25% | Non-toxic | inactive | Activity [21]: inactive; Activity [28]: Non-toxic; Activity [29]: Non-toxic; Activity [22]: inactive; Activity [30]: Non-toxic; Activity [27]: inactive
